Assay results published in ChEMBL document CHEMBL4732226, “Discovery of a potent G-protein-coupled receptor 119 agonist for the treatment of type 2 diabetes” (Bioorg Med Chem, 2021).

Columns and labels:
[1] = Cmax in Sprague-Dawley rat at 25 mg/kg, po up to 24 hrs; type: ADME, organism-based; set-up: route oral, dose 25 mg/kg, time <=24; conditions: in vivo
Method in brief: (§1)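 Male SD rats fasted overnight, water ad libitum, fed 4 h after dosing. Single oral gavage of 25 mg/kg as a homogeneous suspension in 0.5% Tween 80 in 0.5% Na-CMC. Blood drawn into Na-heparin tubes at 0.25, 0.5, 1, 2, 4, 6, 8 and 24 h; plasma stored at -70°C. Parameters by non-compartmental analysis, with C0 taken as zero and BLQ samples set to zero.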

[2] = Toxicity in male Wistar rat assessed as ratio of adrenals to body weight at 100 mg/kg, po after 28 days (reference value: 0.020 +/- 0.003); type: organism-based; conditions: in vivo, 672 h, time 28 day
[3] = Toxicity in male Wistar rat assessed as ratio of epididymides to body weight at 200 mg/kg, po after 28 days (reference value: 0.361 +/- 0.028); type: organism-based; conditions: in vivo, 672 h, time 28 day
[4] = Toxicity in male Wistar rat assessed as creatinine level at 200 mg/kg, po after 28 days (reference value: 0.61 +/- 0.04 mg/dl); type: organism-based; conditions: in vivo, 672 h, time 28 day
[5] = AUC(0 to infinity) in Sprague-Dawley rat at 25 mg/kg, po up to 24 hrs; type: ADME, organism-based; set-up: route oral, dose 25 mg/kg, time <=24; conditions: in vivo; method in brief: as §1
[6] = Toxicity in male Wistar rat assessed as ratio of heart to body weight at 200 mg/kg, po after 28 days (reference value: 0.333 +/- 0.036); type: organism-based; conditions: in vivo, 672 h, time 28 day
[7] = Toxicity in female Wistar rat assessed as globulin level at 200 mg/kg, po after 28 days (reference value: 2.44 +/- 0.18 g/dl); type: organism-based; conditions: in vivo, 672 h, time 28 day
[8] = Toxicity in female Wistar rat assessed as glucose level at 100 mg/kg, po after 28 days (reference value: 78.4 +/- 8.36 mg/dl); type: organism-based; conditions: in vivo, 672 h, time 28 day
[9] = Toxicity in female Wistar rat assessed as ratio of brain to body weight at 400 mg/kg, po after 28 days (reference value: 1.1 +/- 0.078); type: organism-based; conditions: in vivo, 672 h, time 28 day
[10] = Tmax in Sprague-Dawley rat at 25 mg/kg, po up to 24 hrs; type: ADME, organism-based; conditions: in vivo; method in brief: as §1
[11] = Toxicity in male Wistar rat assessed as urea level at 200 mg/kg, po after 28 days (reference value: 58.14 +/- 9.13 mg/dl); type: organism-based; conditions: in vivo, 672 h, time 28 day
[12] = Toxicity in male Wistar rat assessed as ratio of brain to body weight at 400 mg/kg, po after 28 days (reference value: 0.766 +/- 0.038); type: organism-based; conditions: in vivo, 672 h, time 28 day
Mus musculus [13] = test: Antidiabetic activity in glucose-stimulated […] mouse assessed as reduction in blood glucose level at 50 mg/kg, po pretreated for 30 mins followed by glucose-stimulation and measured up to 120 mins by OGTT method relative to control; type: functional; set-up: scale not given: the % may be the effect or the level left; conditions: 0.5 h
Method in brief: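 C57 mice aged 6–8 weeks were grouped by non-fasting glucose and fasted overnight. Single oral dose of 50 mg/kg; 30 min later basal bleed and oral glucose 3 g/kg. Serum glucose taken at 20, 40, 60 and 120 min. Change in glucose AUC calculated.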

[14] = Toxicity in female Wistar rat assessed as ALT level at 200 mg/kg, po after 28 days (reference value: 21.28 +/- 2.31 U/L); type: organism-based; conditions: in vivo, 672 h, time 28 day
[15] = Toxicity in female Wistar rat assessed as ratio of uterus to body weight at 100 mg/kg, po after 28 days (reference value: 0.335 +/- 0.108); type: organism-based; conditions: in vivo, 672 h, time 28 day
[16] = Toxicity in female Wistar rat assessed as ratio of liver to body weight at 100 mg/kg, po after 28 days (reference value: 3.219 +/- 0.221); type: organism-based; conditions: in vivo, 672 h, time 28 day
[17] = Toxicity in male Wistar rat assessed as ratio of epididymides to body weight at 400 mg/kg, po after 28 days (reference value: 0.361 +/- 0.028); type: organism-based; conditions: in vivo, 672 h, time 28 day
[18] = Toxicity in male Wistar rat assessed as ratio of brain to body weight at 100 mg/kg, po after 28 days (reference value: 0.766 +/- 0.038); type: organism-based; conditions: in vivo, 672 h, time 28 day
[19] = Toxicity in male Wistar rat assessed as ALT level at 200 mg/kg, po after 28 days (reference value: 30.47 +/- 2.63 U/L); type: organism-based; conditions: in vivo, 672 h, time 28 day
[20] = Toxicity in male Wistar rat assessed as ALP level at 100 mg/kg, po after 28 days (reference value: 174.77 +/- 25.42 U/L); type: organism-based; conditions: in vivo, 672 h, time 28 day
[21] = Toxicity in female Wistar rat assessed as ratio of spleen to body weight at 400 mg/kg, po after 28 days (reference value: 0.244 +/- 0.032); type: organism-based; conditions: in vivo, 672 h, time 28 day
[22] = Toxicity in male Wistar rat assessed as ALP level at 400 mg/kg, po after 28 days (reference value: 174.77 +/- 25.42 U/L); type: organism-based; conditions: in vivo, 672 h, time 28 day
[23] = Toxicity in male Wistar rat assessed as ALT level at 400 mg/kg, po after 28 days (reference value: 30.47 +/- 2.63 U/L); type: organism-based; conditions: in vivo, 672 h, time 28 day
Mus musculus [24] = test: Antidiabetic activity in po dosed db/db mouse assessed as reduction in blood glucose level administered up to 14 days pretreated for 30 mins followed by glucose-stimulation and measured up to 120 mins by OGTT method relative to control; type: functional, organism-based; conditions: dose 1-50 mg/kg, time day <=14
Method in brief: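 Male db/db mice dosed orally once daily for 14 days at 1 to 50 mg/kg. Oral glucose 2 g/kg given 30 min after dosing, then blood glucose followed for 0–120 min. Glucose AUC determined on day 1 and day 14; mean ± s.e.m.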

[25] = Toxicity in female Wistar rat assessed as ratio of brain to body weight at 100 mg/kg, po after 28 days (reference value: 1.1 +/- 0.078); type: organism-based; conditions: in vivo, 672 h, time 28 day
Mus musculus [26] = test: Antidiabetic activity in db/db mouse assessed as reduction in blood glucose level at 50 mg/kg, po pretreated for 30 mins followed by glucose-stimulation and measured up to 120 mins by OGTT method relative to control; type: functional; set-up: scale not given: the % may be the effect or the level left; conditions: 0.5 h
Method in brief: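 db/db mice aged 5–7 weeks were fasted and grouped by fasting serum glucose. Single oral dose of 50 mg/kg; 30 min later basal bleed and oral glucose 2 g/kg. Serum glucose taken at 30, 60 and 120 min. AUC glucose excursion computed against a no-glucose water group and expressed as % reduction vs vehicle; mean ± s.e.m.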

[27] = Toxicity in female Wistar rat assessed as glucose level at 200 mg/kg, po after 28 days (reference value: 78.4 +/- 8.36 mg/dl); type: organism-based; conditions: in vivo, 672 h, time 28 day
[28] = Cmax in Wistar rat at 10 mg/kg, po up to 24 hrs; type: ADME, organism-based; set-up: route oral, dose 10 mg/kg, time <=24; conditions: in vivo
Method in brief: (§2)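 Single oral dose at 10 mg/kg given to male Wistar rats and to Beagle dogs; bioavailability also determined in both species.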

[29] = Toxicity in male Wistar rat assessed as ratio of brain to body weight at 200 mg/kg, po after 28 days (reference value: 0.766 +/- 0.038); type: organism-based; conditions: in vivo, 672 h, time 28 day
[30] = Toxicity in female Wistar rat assessed as ratio of brain to body weight at 200 mg/kg, po after 28 days (reference value: 1.1 +/- 0.078); type: organism-based; conditions: in vivo, 672 h, time 28 day
[31] = AUC(0 to infinity) in Beagle dog at 10 mg/kg, po up to 24 hrs; type: ADME, organism-based, Canis lupus familiaris; set-up: route oral, dose 10 mg/kg, time <=24; conditions: in vivo; method in brief: as §2

Cc1c(Oc2cccc(/C=C3\SC(=O)NC3=O)c2)ncnc1OC1CCN(C(=O)OC(C)(C)C)CC1 showed a Cmax [1] of 4960 ng/mL, a Ratio [2] of 0.023 and a Ratio [3] of 0.406. It also gave an Activity [4] of 0.57 mg/dL, an AUC(0-inf) [5] of 19700 ng·h/mL and a Ratio [6] of 0.363. The Activity [7] was 2.42 g/dL, the Activity [8] was 79.83 mg/dL and the Ratio [9] was 1.069. It also gave a Tmax [10] of 1.75 h, an Activity [11] of 55.62 mg/dL and a Ratio [12] of 0.809. For the same compound, the Activity (Mus musculus [13]) was 32.4%, the Activity [14] was 22.2 U/L and the Ratio [15] was 0.345. It also gave a Ratio [16] of 3.243, a Ratio [17] of 0.365 and a Ratio [18] of 0.83. The Activity [19] was 30.15 U/L, the Activity [20] was 152.22 U/L and the Ratio [21] was 0.228. For the same compound, the Activity [22] was 177.44 U/L, the Activity [23] was 29.6 U/L and the Activity (Mus musculus [24]) was “Dose-dependent effect”. It also gave a Ratio [25] of 1.103, an Activity (Mus musculus [26]) of 69.1% and an Activity [27] of 82.1 mg/dL. It also gave a Cmax [28] of 256 ng/mL, a Ratio [29] of 0.824 and a Ratio [30] of 1.114. For the same compound, the AUC(0-inf) [31] was 15200 ng·h/mL.
